# Measured values from ChEMBL document CHEMBL2311478, “Macrolactonolides: a novel class of anti-inflammatory compounds” (Bioorg Med Chem, 2013).
# pEC50: −log10 of the molar value.
# Tests used:
# PBMC [1] = test: Antiinflammatory activity in human PBMC assessed as inhibition of LPS-induced MIP1alpha production after 6 hrs; assay type: functional, cell-based
# Procedure, shortened: (§1)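 Thawed cryopreserved human PBMCs were preincubated 1 h at 37 °C, 5% CO2, then exposed to test compound for 1 h before LPS, anti-CD3 or PHA stimulation. Supernatants were collected at 6, 24 or 48 h according to each cytokine's peak, and cytokines quantified by Luminex multiplex bead assay. 10-point titration starting at 20 µM, in duplicate, with constant DMSO. Parallel Alamar Blue cytotoxicity check under 48 h PHA.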
# Streptococcus pneumoniae = test: Antibacterial activity against efflux mediated macrolide-resistant Streptococcus pneumoniae Ci137 by broth microdilution method; assay type: functional
# Procedure, shortened: (§2)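 MICs by CLSI broth microdilution with double dilutions, except that Streptococcus medium used 5% horse serum in place of lysed blood. Bacteria were pre-grown on Columbia agar with 5% sheep blood (streptococci) or Mueller–Hinton agar (staphylococci).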
# [2] = Half life in Balb/c mouse lung at 2 mg/kg, administered intranasally; assay type: ADME, organism-based; parameters: dose 2 mg/kg; settings: inhaled or intranasal
# Procedure, shortened: (§3)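 Male Balb/c mice (21–25 g) dosed intranasally with freshly prepared formulation in 1% DMSO plus 0.125% CMC. Terminal bleeding and lung collection from 5 min to 72 h. K2EDTA blood taken as blood aliquots or spun for plasma. Lung homogenised 1:5 in water. Samples were protein-precipitated with acetonitrile/methanol (2:1) plus roxithromycin internal standard and quantified by LC–MS/MS. LLOQ 0.5 ng/mL (blood/plasma) and 2.5 ng/mL (lung).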
# [3] = AUC (0 to infinity) in Balb/c mouse lung at 2 mg/kg, administered intranasally; assay type: ADME, organism-based; parameters: time infinity, route nasal, dose 2 mg/kg; settings: inhaled or intranasal; procedure, shortened: as §3
# PBMC [4] = test: Antiinflammatory activity in human PBMC assessed as inhibition of PHA-induced MCP-1 production after 24 hrs; assay type: functional, cell-based; procedure, shortened: as §1
# [5] = Half life in Balb/c mouse plasma at 2 mg/kg, administered intranasally; assay type: ADME, organism-based; parameters: dose 2 mg/kg; settings: inhaled or intranasal; procedure, shortened: as §3
# Staphylococcus aureus [6] = test: Antibacterial activity against inducible-resistant to macrolide, licosamide and streptogramin Staphylococcus aureus 90265/97 by broth microdilution method; assay type: functional; procedure, shortened: as §2
# Moraxella catarrhalis = test: Antibacterial activity against Moraxella catarrhalis ATCC 23246 by broth microdilution method; assay type: functional
# Procedure, shortened: (§4)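 CLSI broth microdilution with double dilutions in 96-well plates. For streptococci, 5% horse serum replaced lysed blood in the medium. Inocula were grown on Columbia agar with 5% sheep blood for streptococci, Mueller–Hinton chocolate agar for H. influenzae, and Mueller–Hinton agar for staphylococci. Read-out is MIC in mg/L.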
# [7] = Tmax in Balb/c mouse plasma at 2 mg/kg, administered intranasally; assay type: ADME, organism-based; parameters: dose 2 mg/kg; settings: inhaled or intranasal; procedure, shortened: as §3
# [8] = Drug uptake in mouse J774A1 cells at 10 uM after 3 hrs by LC-MS/MS method; assay type: ADME, cell-based; settings: j774.a1, 3 h
# Procedure, shortened: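 Uptake in J774A.1 macrophages seeded two days before at 2 × 10^5 cells/well. Cells were exposed to 10 µM compound for 3 h in DMEM/25 mM Hepes without supplements, washed with ice-cold PBS and lysed in 0.5% Triton X-100. Lysate was measured by LC–MS/MS, using a cell volume of 1.68 µL per 10^6 cells. Result is the I/E ratio, with E taken as 10 µM.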
# Glucocorticoid receptor = target: T1, Glucocorticoid receptor (Homo sapiens, UniProt P04150); test: Binding affinity to glucocorticoid receptor (unknown origin) by fluorescence polarization competitive binding assay
# T1 sequence (P04150 whole entry): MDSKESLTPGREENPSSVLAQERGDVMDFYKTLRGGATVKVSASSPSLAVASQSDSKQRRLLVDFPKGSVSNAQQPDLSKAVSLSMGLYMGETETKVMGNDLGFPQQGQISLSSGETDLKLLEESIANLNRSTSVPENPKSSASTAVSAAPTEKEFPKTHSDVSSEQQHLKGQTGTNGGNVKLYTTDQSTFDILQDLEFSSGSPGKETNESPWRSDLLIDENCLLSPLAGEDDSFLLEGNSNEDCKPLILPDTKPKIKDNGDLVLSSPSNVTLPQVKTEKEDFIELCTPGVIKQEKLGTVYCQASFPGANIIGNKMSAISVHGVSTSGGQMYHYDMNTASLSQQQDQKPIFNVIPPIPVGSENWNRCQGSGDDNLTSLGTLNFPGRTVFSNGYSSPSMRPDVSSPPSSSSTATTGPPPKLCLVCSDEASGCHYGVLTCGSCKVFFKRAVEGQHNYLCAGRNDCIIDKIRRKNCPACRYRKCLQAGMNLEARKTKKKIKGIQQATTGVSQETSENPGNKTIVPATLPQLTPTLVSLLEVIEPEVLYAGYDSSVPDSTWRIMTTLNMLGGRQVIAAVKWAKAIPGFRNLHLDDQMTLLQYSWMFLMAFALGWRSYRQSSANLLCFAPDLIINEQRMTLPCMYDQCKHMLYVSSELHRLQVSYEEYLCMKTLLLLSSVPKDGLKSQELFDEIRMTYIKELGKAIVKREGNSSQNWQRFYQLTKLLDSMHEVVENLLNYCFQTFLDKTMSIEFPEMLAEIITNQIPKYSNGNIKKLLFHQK
# PBMC [9] = test: cells; assay type: functional, cell-based; settings: Homo sapiens, 48 h
# [10] = AUC (0 to infinity) in Balb/c mouse blood at 2 mg/kg, administered intranasally; assay type: ADME, organism-based; parameters: time infinity, dose 2 mg/kg, route nasal; settings: whole blood, inhaled or intranasal; procedure, shortened: as §3
# [11] = AUC (0 to infinity) in Balb/c mouse plasma at 2 mg/kg, administered intranasally; assay type: ADME, organism-based; parameters: time infinity, route nasal, dose 2 mg/kg; settings: inhaled or intranasal; procedure, shortened: as §3
# PBMC [12] = test: Antiinflammatory activity in human PBMC assessed as inhibition of anti-CD3-induced IL-1beta production after 48 hrs; assay type: functional, cell-based; procedure, shortened: as §1
# [13] = Half life in Balb/c mouse blood at 2 mg/kg, administered intranasally; assay type: ADME, organism-based; parameters: dose 2 mg/kg; settings: whole blood, inhaled or intranasal; procedure, shortened: as §3
# PBMC [14] = test: Antiinflammatory activity in human PBMC assessed as inhibition of LPS-induced IL-8 production after 6 hrs; assay type: functional, cell-based; procedure, shortened: as §1
# PBMC [15] = test: Antiinflammatory activity in human PBMC assessed as inhibition of LPS-induced TNFalpha production after 6 hrs; assay type: functional, cell-based; procedure, shortened: as §1
# PBMC [16] = test: Antiinflammatory activity in human PBMC assessed as inhibition of PHA-induced IL-1beta production after 6 hrs; assay type: functional, cell-based; procedure, shortened: as §1
# PBMC [17] = test: Antiinflammatory activity in human PBMC assessed as inhibition of PHA-induced IL-13 production after 24 hrs; assay type: functional, cell-based; procedure, shortened: as §1
# PBMC [18] = test: Antiinflammatory activity in human PBMC assessed as inhibition of PHA-induced IL-4 production after 24 hrs; assay type: functional, cell-based; procedure, shortened: as §1
# Haemophilus influenzae = test: Antibacterial activity against Haemophilus influenzae ATTC 49247 by broth microdilution method; assay type: functional; procedure, shortened: as §4
# PBMC [19] = test: Antiinflammatory activity in human PBMC assessed as inhibition of anti-CD3-induced IL-12p70 production after 48 hrs; assay type: functional, cell-based; procedure, shortened: as §1
# PBMC [20] = test: Antiinflammatory activity in human PBMC assessed as inhibition of PHA-induced IFNgamma production after 24 hrs; assay type: functional, cell-based; procedure, shortened: as §1
# [21] = Ratio of drug AUC lung to blood in Balb/c mouse at 2 mg/kg, administered intranasally; settings: lung and blood, inhaled or intranasal
# PBMC [22] = test: Antiinflammatory activity in human PBMC assessed as inhibition of PHA-induced IL-8 production after 6 hrs; assay type: functional, cell-based; procedure, shortened: as §1
# Enterococcus faecalis = test: Antibacterial activity against Enterococcus faecalis ATCC 29213 by broth microdilution method; assay type: functional; procedure, shortened: as §4
# Staphylococcus aureus [23] = test: Antibacterial activity against Staphylococcus aureus ATCC 13709 by broth microdilution method; assay type: functional; procedure, shortened: as §4
compound,measurement,setting,value
CC[C@H]1OC(=O)[C@H](C)[C@@H](O[C@H]2C[C@@](C)(OC)[C@@H](O)[C@H](C)O2)[C@H](C)[C@@H](O[C@@H]2O[C@H](C)C[C@H](N(C)C)[C@H]2O)[C@](C)(O)C[C@@H](C)CN(CCCNC(=O)[C@H]2[C@H](C)C[C@H]3[C@@H]4CCC5=CC(=O)C=C[C@]5(C)[C@@]4(F)[C@@H](O)C[C@@]32C)[C@H](C)[C@@H](O)[C@]1(C)O,pEC50,PBMC [1],5.10
same,MIC,Streptococcus pneumoniae,32 µg/mL
same,half-life,[2],1200 min
same,AUC(0-inf),[3],9680 ng·h/mL
same,pEC50,PBMC [4],4.72
same,half-life,[5],54 min
same,MIC,Staphylococcus aureus [6],> 64 µg/mL
same,MIC,Moraxella catarrhalis,8 µg/mL
same,Tmax,[7],15 min
same,Drug uptake,[8],Active
same,pEC50,Glucocorticoid receptor,5.38
same,pEC50,PBMC [9],6.96
same,AUC(0-inf),[10],181 ng·h/mL
same,AUC(0-inf),[11],181 ng·h/mL
same,pEC50,PBMC [12],7.52
same,half-life,[13],54 min
same,pEC50,PBMC [14],5.05
same,pEC50,PBMC [15],5.52
same,pEC50,PBMC [16],4.86
same,pEC50,PBMC [17],6.38
same,pEC50,PBMC [18],6.68
same,MIC,Haemophilus influenzae,64 µg/mL
same,pEC50,PBMC [19],7.77
same,pEC50,PBMC [20],7.17
same,lung-to-blood AUC ratio,[21],53
same,pEC50,PBMC [22],5.52
same,MIC,Enterococcus faecalis,64 µg/mL
same,MIC,Staphylococcus aureus [23],8 µg/mL
